Test results as given in ChEMBL document CHEMBL5247578, “Effective synthesis of benzimidazoles-imidazo[1,2-a]pyrazine conjugates: A comparative study of mono-and bis-benzimidazoles for antitumor activity” (Eur J Med Chem, 2019).

Tests used:
Format in all cases: functional
T47D = assay: Antiproliferative activity against human T47D cells assessed as cell growth inhibition at 10 uM incubated for 48 hrs by sulforhodamine B assay relative to control
How it was run: (§1)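 NCI-60 single-dose screen at 10^-5 M. Cells grown in RPMI 1640 with 5% FBS and 2 mM L-glutamine, plated at 5,000–40,000 cells/well, and preincubated 24 h. Drug (DMSO stock) added and incubated 48 h at 37 °C, 5% CO2. Adherent cells fixed with cold TCA, stained with 0.4% SRB in 1% acetic acid, dye solubilized in 10 mM trizma base, A515 read. Percent growth taken against time-zero and untreated control.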

MDA-MB-231 = assay: Antiproliferative activity against human MDA-MB-231 cells assessed as cell growth inhibition at 10 uM incubated for 48 hrs by sulforhodamine B assay relative to control; how it was run: as §1
DU-145 = assay: Antiproliferative activity against human DU-145 cells assessed as cell growth inhibition at 10 uM incubated for 48 hrs by sulforhodamine B assay relative to control
How it was run: (§2)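 NCI-60 one-dose prescreen at 10^-5 M. Cells grown in RPMI 1640 with 5% FBS and 2 mM glutamine, preincubated 24 h, then exposed 48 h at 37 °C. Adherent lines TCA-fixed, SRB-stained, A515 read. Growth percent relative to time-zero and control; negative values mean cell kill.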

UO-31 = assay: Antiproliferative activity against human UO-31 cells assessed as cell growth inhibition at 10 uM incubated for 48 hrs by sulforhodamine B assay relative to control; how it was run: as §1
TK-10 = assay: Antiproliferative activity against human TK-10 cells assessed as cell growth inhibition at 10 uM incubated for 48 hrs by sulforhodamine B assay relative to control; how it was run: as §1
CAKI-1 = assay: Antiproliferative activity against human CAKI-1 cells assessed as cell growth inhibition at 10 uM incubated for 48 hrs by sulforhodamine B assay relative to control
How it was run: (§3)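 Single-dose NCI-60 prescreen at 10^-5 M. Cells in RPMI 1640 with 5% FBS and 2 mM L-glutamine, seeded 5,000–40,000 cells/well with 24 h preincubation, then drug exposure for 48 h at 37 °C under 5% CO2. Growth read by SRB staining of TCA-fixed cells at 515 nm against time-zero and untreated controls. Negative growth values denote cell kill.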

786-0 = assay: Antiproliferative activity against human 786-0 cells assessed as cell growth inhibition at 10 uM incubated for 48 hrs by sulforhodamine B assay relative to control; how it was run: as §3
SK-OV-3 = assay: Antiproliferative activity against human SK-OV-3 cells assessed as cell growth inhibition at 10 uM incubated for 48 hrs by sulforhodamine B assay relative to control; how it was run: as §1
OVCAR-4 = assay: Antiproliferative activity against human OVCAR-4 cells assessed as cell growth inhibition at 10 uM incubated for 48 hrs by sulforhodamine B assay relative to control; how it was run: as §1
IGROV-1 = assay: Antiproliferative activity against human IGROV-1 cells assessed as cell growth inhibition at 10 uM incubated for 48 hrs by sulforhodamine B assay relative to control; how it was run: as §1
UACC-62 = assay: Antiproliferative activity against human UACC-62 cells assessed as cell growth inhibition at 10 uM incubated for 48 hrs by sulforhodamine B assay relative to control; how it was run: as §1
UACC-257 = assay: Antiproliferative activity against human UACC-257 cells assessed as cell growth inhibition at 10 uM incubated for 48 hrs by sulforhodamine B assay relative to control; how it was run: as §1
SK-MEL-28 = assay: Antiproliferative activity against human SK-MEL-28 cells assessed as cell growth inhibition at 10 uM incubated for 48 hrs by sulforhodamine B assay relative to control; how it was run: as §1
MDA-MB-435 = assay: Antiproliferative activity against human MDA-MB-435 cells assessed as cell growth inhibition at 10 uM incubated for 48 hrs by sulforhodamine B assay relative to control; how it was run: as §1
Malme-3M = assay: Antiproliferative activity against human Malme-3M cells assessed as cell growth inhibition at 10 uM incubated for 48 hrs by sulforhodamine B assay relative to control; how it was run: as §1
SNB-19 = assay: Antiproliferative activity against human SNB-19 cells assessed as cell growth inhibition at 10 uM incubated for 48 hrs by sulforhodamine B assay relative to control; how it was run: as §1
SF-268 = assay: Antiproliferative activity against human SF-268 cells assessed as cell growth inhibition at 10 uM incubated for 48 hrs by sulforhodamine B assay relative to control; how it was run: as §1
SW-620 = assay: Antiproliferative activity against human SW620 cells assessed as cell growth inhibition at 10 uM incubated for 48 hrs by sulforhodamine B assay relative to control; how it was run: as §1
KM12 = assay: Antiproliferative activity against human KM12 cells assessed as cell growth inhibition at 10 uM incubated for 48 hrs by sulforhodamine B assay relative to control; how it was run: as §1
HT-29 = assay: Antiproliferative activity against human HT-29 cells assessed as cell growth inhibition at 10 uM incubated for 48 hrs by sulforhodamine B assay relative to control; how it was run: as §1
HCT-15 = assay: Antiproliferative activity against human HCT-15 cells assessed as cell growth inhibition at 10 uM incubated for 48 hrs by sulforhodamine B assay relative to control; how it was run: as §2
HCC 2998 = assay: Antiproliferative activity against human HCC 2998 cells assessed as cell growth inhibition at 10 uM incubated for 48 hrs by sulforhodamine B assay relative to control; how it was run: as §2
COLO 205 = assay: Antiproliferative activity against human COLO 205 cells assessed as cell growth inhibition at 10 uM incubated for 48 hrs by sulforhodamine B assay relative to control; how it was run: as §3
NCI-H322M = assay: Antiproliferative activity against human NCI-H322M cells assessed as cell growth inhibition at 10 uM incubated for 48 hrs by sulforhodamine B assay relative to control; how it was run: as §1
NCI-H23 = assay: Antiproliferative activity against human NCI-H23 cells assessed as cell growth inhibition at 10 uM incubated for 48 hrs by sulforhodamine B assay relative to control; how it was run: as §1
NCI-H226 = assay: Antiproliferative activity against human NCI-H226 cells assessed as cell growth inhibition at 10 uM incubated for 48 hrs by sulforhodamine B assay relative to control; how it was run: as §1
HOP-62 = assay: Antiproliferative activity against human HOP-62 cells assessed as cell growth inhibition at 10 uM incubated for 48 hrs by sulforhodamine B assay relative to control; how it was run: as §2
SR = assay: Antiproliferative activity against human SR cells assessed as cell growth inhibition at 10 uM incubated for 48 hrs by sulforhodamine B assay relative to control; how it was run: as §1
K562 = assay: Antiproliferative activity against human K562 cells assessed as cell growth inhibition at 10 uM incubated for 48 hrs by sulforhodamine B assay relative to control; how it was run: as §1
HOP-92 = assay: Antiproliferative activity against human HOP-92 cells assessed as cell growth inhibition at 10 uM incubated for 48 hrs by sulforhodamine B assay relative to control; how it was run: as §2
MOLT-4 = assay: Antiproliferative activity against human MOLT-4 cells assessed as cell growth inhibition by measuring lethal concentration incubated for 48 hrs by sulforhodamine B assay; settings: read-out: LC50 (the source's name)
SNB-75 = assay: Antiproliferative activity against human SNB-75 cells assessed as cell growth at 0.0000001 M incubated for 48 hrs by SRB assay relative to control; settings: dose 100 nM, read-out: Activity

SMILES | inhibition at 10 µM (T47D) | inhibition at 10 µM (MDA-MB-231) | inhibition at 10 µM (DU-145) | inhibition at 10 µM (UO-31) | inhibition at 10 µM (CAKI-1) | inhibition at 10 µM (786-0) | inhibition at 10 µM (OVCAR-4) | inhibition at 10 µM (IGROV-1) | inhibition at 10 µM (UACC-62) | inhibition at 10 µM (MDA-MB-435) | inhibition at 10 µM (SNB-19) | inhibition at 10 µM (SF-268) | inhibition at 10 µM (SW-620) | inhibition at 10 µM (KM12) | inhibition at 10 µM (HT-29) | inhibition at 10 µM (HCT-15) | inhibition at 10 µM (COLO 205) | inhibition at 10 µM (NCI-H23) | inhibition at 10 µM (NCI-H226) | inhibition at 10 µM (SR) | further results
c1cn2cc(-c3ccc4ncn(C5CCCCC5)c4c3)nc(-c3ccc4ncn(C5CCCCC5)c4c3)c2n1 | 54.9% | 49.2% | 46.3% | 68.8% | 54.6% | 34.3% | 22.8% | 60.8% | 51.9% | 60.2% | 41.2% | 41.7% | 35.6% | 63.5% | 71.9% | 57.1% | 22.4% | 28.2% | 46.7% | 71.8% | inhibition at 10 µM (TK-10): 14.4%; inhibition at 10 µM (SK-OV-3): 14.8%; inhibition at 10 µM (UACC-257): 35.5%; inhibition at 10 µM (SK-MEL-28): 24.4%; inhibition at 10 µM (Malme-3M): 7.04%; inhibition at 10 µM (HCC 2998): 17.7%; inhibition at 10 µM (NCI-H322M): 39.1%; inhibition at 10 µM (HOP-62): 42.6%; inhibition at 10 µM (K562): 69.8%
c1ccc(-c2cn3ccnc3c(-c3ccc4ncn(C5CCCCC5)c4c3)n2)cc1 | -11.1% | 41.5% | 29.3% | 55.1% |  | 36.8% | 34.5% | 11.9% | 65.7% | 28.7% | 22.9% | 21.7% | 9.15% | 49% | 48.3% | 51.6% | 20.7% | 45.3% | 33.9% | 59.8% | inhibition at 10 µM (TK-10): 2.26%; inhibition at 10 µM (SK-OV-3): 7.52%; inhibition at 10 µM (UACC-257): 5.22%; inhibition at 10 µM (SK-MEL-28): 18%; inhibition at 10 µM (NCI-H322M): 5.25%; inhibition at 10 µM (HOP-92): 53.7%; inhibition at 10 µM (K562): 70.6%
c1cn2cc(-c3ccc4c(c3)ncn4C3CCCCC3)nc(-c3ccc4ncn(C5CCCCC5)c4c3)c2n1 | 44.7% | 28.9% | 8.72% | 25.6% | 15.9% | 25.8% |  | 8.51% | 29.3% | 7.38% | 10.6% | 18.4% |  | 30.6% | 58.2% | 35.6% | 6.71% | 20.5% | 18.8% | 50% | inhibition at 10 µM (UACC-257): 14.9%; inhibition at 10 µM (Malme-3M): 5.14%; inhibition at 10 µM (HCC 2998): 15.5%; inhibition at 10 µM (HOP-62): 16.8%; inhibition at 10 µM (K562): 38.5%
Cc1cccc(-c2cn3ccnc3c(-c3ccc4ncn(Cc5ccccc5)c4c3)n2)c1 | 86% | 28.4% | 14.2% | 41.7% | 24.8% | 21.4% | 19.3% | 9.51% | 2.46% | 0.94% | 2.58% | 7.22% |  | 22.1% | 42% | 35.2% | 11.3% | 9.09% | 1.18% | 11% | inhibition at 10 µM (HOP-92): 28.7%; inhibition at 10 µM (HOP-62): 9.68%
c1ccc2c(-c3cn4ccnc4c(-c4ccc5ncn(C6CCCCC6)c5c4)n3)cccc2c1 | 41.3% | 20.8% | 5.1% | 23% | 25.1% | 6.33% | 19.7% |  | 16.7% |  | 9.08% | 7.84% | 5.34% | 11.1% | 4.11% | 4.46% |  | 4.32% | 9.45% | 6.92% | inhibition at 10 µM (HCC 2998): 2.23%; inhibition at 10 µM (NCI-H322M): 4.74%; inhibition at 10 µM (HOP-62): 19.6%; inhibition at 10 µM (K562): 30.9%
COc1ccc(-c2cn3ccnc3c(-c3ccc4ncn(C5CCCCC5)c4c3)n2)cc1 | -8.6% | 71.1% | 81.8% | 61.5% |  | 83.2% | 46.4% | 53.4% | 65.2% | -18.6% | 68.4% | 49.9% | 77.8% | 83.2% | 92.5% | 78.8% | -8.01% | 62.1% | 35.9% | 91.7% | CC50 (MOLT-4): > 100 µM; inhibition at 10 µM (TK-10): 18.5%; inhibition at 10 µM (SK-OV-3): 74.3%; inhibition at 10 µM (UACC-257): 26.3%; inhibition at 10 µM (SK-MEL-28): 47.7%; inhibition at 10 µM (HCC 2998): 62.6%; inhibition at 10 µM (NCI-H322M): 31.5%; inhibition at 10 µM (HOP-92): 52.3%; inhibition at 10 µM (K562): 92%; growth at 0.1 µM (SNB-75): 82%
CCc1ccc(-c2cn3ccnc3c(-c3ccc4ncn(Cc5ccccc5)c4c3)n2)cc1 | 94.8% | 43.2% | 19.1% | 57.9% | 47.9% | 38.1% | 35.1% | 25% | 24.9% | 50.9% | 20.9% | 30.5% | 18.8% | 45.7% | 68.8% | 74.7% | 34.2% | 23% | 1.48% | 49.9% | inhibition at 10 µM (TK-10): 15.5%; inhibition at 10 µM (SK-OV-3): 0.55%; inhibition at 10 µM (SK-MEL-28): 19.1%; inhibition at 10 µM (HCC 2998): 25.2%; inhibition at 10 µM (NCI-H322M): 0.89%; inhibition at 10 µM (HOP-92): 36.1%; inhibition at 10 µM (HOP-62): 17.9%
